This is a sample that favours compounds with a hit; in the whole collection about 3.6% have one here.
HSF1 inhib – HSF1 inhibition; NIH3T3-HGL HSE-luciferase, MG132-induced, luminescence 8 h; hits give low values; activity change, negative = inhibition, % at 7.5 µM (by protocol); hit rate 0.77% among 300,000;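 active = more than half of replicate wells show activity change below -50%, luminescence cut by over half; inconclusive = some wells, but at most half, below -50%; inactive = no replicate well below -50%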;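 also: luciferase reports HSF-1 transcriptional activity via heat shock element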
STAT3 act – STAT3 signaling activation | hit rate 0.91% among 190,000 | U3A cells, IL-6 STAT3-luciferase reporter, luminescence; 100% = signal with IL-6 EC80 alone | activation (% of control), % at 5.6 µM;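 active = activation above the screen-wide mean of compound activation plus 3 SD, cut at about 130% in these data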
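Detection: reporter luminescence signal / Assay system: STAT1-lacking human U3A cells, STAT3 luciferase reporter / Incubation: compound pre-incubation 1 h before IL-6, then 6 h stimulation at 37 °C / Control set: IL-6-only high control / Read-out: % activation relative to IL-6 control / Probe or stimulus: Interleukin-6, 33 ng/mL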
PolyA inhibitor – inhibitors of polyadenylation in S. cerevisiae | hit rate 0.02% among 300,000 | AID 1875 | S. cerevisiae SKY197-pL101 polyadenylation reporter, beta-gal luminescence; efflux-impaired pdr1/pdr3 knockout yeast; score 100 = 6 SD above DMSO | activity score, % at 12 µM;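 active = lowest replicate activity score at least 50, where 100 means six control SD above control mean; inconclusive = lowest score under 50 but half or more replicates reach 50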;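 also: yeast exposed to compound for 9 h at 30 °C; higher score means more reporter readthrough which indicates perturbed polyadenylation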
PERK inh – blocks human PERK kinase; CHO PERK-DD fusion, SEAP luminescence translation reporter; inhibition, % at 5.6 µM; hit rate 0.17% among 220,000; AID 1416;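 active = inhibition above the mean inhibition of all tested compounds plus 3 SD, set separately per screening campaign, cut at about 2.9% in these data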;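 also: PERK kinase domain activated by AP20187 dimerizer at 100 nM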
AHR act – activates the human aryl hydrocarbon receptor | hit rate 2.5% among 320,000 | AHR-responsive luciferase reporter cells, luminescence | activation, % at 5 µM | AID 2796; in the data active = activation above about 47%
Target sequence (P35869 whole entry, looked up): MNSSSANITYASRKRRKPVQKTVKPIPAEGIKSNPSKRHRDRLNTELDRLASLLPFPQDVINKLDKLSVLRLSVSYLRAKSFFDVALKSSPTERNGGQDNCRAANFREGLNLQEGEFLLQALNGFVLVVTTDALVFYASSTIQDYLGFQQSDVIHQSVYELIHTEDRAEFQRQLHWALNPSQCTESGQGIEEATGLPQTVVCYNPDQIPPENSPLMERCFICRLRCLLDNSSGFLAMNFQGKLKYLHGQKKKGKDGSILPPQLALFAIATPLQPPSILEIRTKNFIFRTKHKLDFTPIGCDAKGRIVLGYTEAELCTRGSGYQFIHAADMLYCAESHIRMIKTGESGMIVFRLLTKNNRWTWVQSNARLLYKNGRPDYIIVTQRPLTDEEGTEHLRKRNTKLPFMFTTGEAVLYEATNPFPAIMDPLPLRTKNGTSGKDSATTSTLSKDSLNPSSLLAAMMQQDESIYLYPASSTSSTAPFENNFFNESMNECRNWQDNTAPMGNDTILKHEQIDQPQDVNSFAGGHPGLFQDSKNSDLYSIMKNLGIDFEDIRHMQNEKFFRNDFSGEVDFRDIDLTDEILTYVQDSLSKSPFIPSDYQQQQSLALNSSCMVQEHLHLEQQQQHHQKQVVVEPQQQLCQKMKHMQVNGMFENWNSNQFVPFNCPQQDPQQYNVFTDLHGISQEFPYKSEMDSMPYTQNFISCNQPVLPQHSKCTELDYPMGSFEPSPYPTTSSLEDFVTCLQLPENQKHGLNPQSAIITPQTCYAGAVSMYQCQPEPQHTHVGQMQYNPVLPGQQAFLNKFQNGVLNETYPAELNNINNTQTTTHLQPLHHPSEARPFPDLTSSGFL
Hsp70 act – Hsp70 transcriptional activation, primary screen | activation, % at 10 µM | HeLa Hsp70 promoter luciferase reporter, luminescence; scaled: vehicle 0, proteasome-inhibitor control 100% | hit rate 0.04% among 200,000;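 active = activation above the mean across all tested compounds plus 3 SD, cutoff set per campaign, cut at about 5.5% in these data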
Numbers stand for hits; n = inactive; u = inconclusive; x = not tested or not shown.

SMILES	HSF1 inhib	STAT3 act	PolyA inhibitor	PERK inh	AHR act	Hsp70 act
C/C(=N/NC(=O)CNC(=O)Cc1ccc(Cl)cc1)c1ccco1	n	x	n	n	n	x
CCC(C)C(NC(=O)OC(C)(C)C)C(=O)NC(C)C(N)=O (configuration not stated)	x	n	n	n	n	n
Cc1cc(C)nc(Nc2ncc(O)n2-c2ccc(C)c(C)c2)n1	n	n	n	n	n	n
CCN(c1ccc(OC)cc1)S(=O)(=O)c1nnc(NC(=O)COc2ccccc2)s1	n	x	n	x	n	x
Cc1ccc2[nH]c3nc(N/N=C/c4cccc(O)c4)nnc3c2c1	n	x	n	x	n	x
O=C(c1cccs1)n1nc(-c2ccco2)nc1SCc1ccccc1	-54	n	n	n	n	n
Cc1c(N=Nc2ccc(O)cc2)c(=O)n(-c2ccccc2)n1C	n	n	n	n	56	n
CC(=O)Nc1sc2c(c1C#N)CCCCC2	x	n	x	n	n	n
COc1ccccc1C(=O)Nc1cccc(NC(C)=O)c1	n	n	n	n	n	n
CN(C)Cc1c(O)ccc2c(=O)c(-c3ccc(Cl)cc3)coc12	n	x	n	x	66	x
Cn1cccc1/C=N/NC(=O)CSc1nc2ccccc2[nH]1	n	x	n	n	n	x
COc1ccccc1C1N(c2ccc(Cl)cc2)C(=O)C2CCCN21 (configuration not stated)	n	134	n	n	n	n
Cc1cc(C)cc(NC(=O)C2CCC(CNC(=O)[C@@H]3Cc4ccccc4CN3)CC2)c1 (some centres not stated)	n	x	n	x	n	x
CCC(C)[C@@H](N)C(=O)N/N=C/c1cccc2nccnc12 (some centres not stated)	n	x	n	n	70	x
O=C1CSC(c2ccccc2)N1c1cccnc1 (configuration not stated)	n	x	n	n	n	x
O=C(/C=C/c1ccc([N+](=O)[O-])cc1)c1cccs1	n	x	n	n	n	x
C/C(=N\Nc1nc2c(s1)CCCC2)c1ccccc1	n	184	n	n	n	n
O=C(Nc1ccc(-c2csc(Nc3cccc(C(F)(F)F)c3)n2)cc1)c1ccccc1	n	x	n	x	78	x
CC1=NN(c2ccc(F)cc2)C(=O)C1C(c1cccc(O)c1)c1c(C)[nH]n(-c2ccc(F)cc2)c1=O (configuration not stated)	n	153.0	n	n	n	n
O=C(Cn1cnc2ccccc21)N/N=C/c1ccc([N+](=O)[O-])cc1	n	n	n	n	48.7	n
Cc1ccc(C(=O)Nc2cccc(C(F)(F)F)c2)cc1Nc1ccccn1	n	x	n	x	50	x
O=C(NC(=S)NCc1ccccc1)c1cccc(Cl)c1	n	x	n	x	n	x
Cc1ccc(OC(C)C(=O)N/N=C/c2ccccn2)cc1 (configuration not stated)	n	n	n	n	n	n
Cc1cccc(Nc2nc(C)nc3c2oc2ccccc23)c1	n	x	n	x	48	x
COc1cccc(CCc2nnc(CCC(=O)N3CCN(Cc4ccccn4)CC3)o2)c1	n	n	n	n	n	n
SMILES	HSF1 inhib	STAT3 act	PolyA inhibitor	PERK inh	AHR act	Hsp70 act
CCC(Oc1ccccc1)C(=O)Nc1cc(C(F)(F)F)ccc1N1CCOCC1 (configuration not stated)	n	x	n	x	n	x
CCOC(=O)Cc1nn(Cc2nc(-c3ccc(C#N)cc3)cs2)c(=O)c2ccccc12	n	x	n	n	n	x
Cc1ccc(NC(=S)N/N=C/c2c(C)[nH]c3ccccc23)cc1	n	n	n	n	75.3	n
Cc1ccc(C(=O)Nc2cccc(C(F)(F)F)c2)cc1NC(=O)c1c[nH]c2cc(C(F)(F)F)ccc2c1=O	x	x	x	x	58	x
O=C(Nc1cc(Cl)ccc1N1CCOCC1)c1cccnc1Cl	n	x	n	n	70	x
CCCCC1CCC(C(=O)N(CC(C)C)c2c(N)n(Cc3ccccc3)c(=O)[nH]c2=O)CC1 (configuration not stated)	n	x	n	x	n	x
COc1cc(C(=O)OCC(=O)Nc2cccc(S(=O)(=O)N3CCCC3)c2)ccc1OCC(C)C	n	x	n	x	n	x
CCOc1ccccc1C(=O)Nc1nnc(C(C)C)s1	n	n	n	n	57	n
COCCn1c(SCC(=O)Nc2c(C)n(C)n(-c3ccccc3)c2=O)nnc1-c1ccncc1	x	x	x	x	n	x
COc1ccccc1Nc1nc(N(C)c2ccccc2)nc(N)c1[N+](=O)[O-]	n	x	n	x	x	x
Cc1cc(C)c(C#N)c(SCC(=O)C(C)(C)C)n1	n	n	n	n	59.2	n
CCOc1[nH]n(-c2ccc(Cl)cc2)c(=O)c1C=NCc1cccnc1	n	n	n	n	55.9	n
c1ccc2oc(SCc3nc4ccccc4s3)nc2c1	n	138.1	n	n	n	n
COc1cccc(C(=O)Nc2ccc(NC(=O)C3CC=CCC3C(=O)O)cc2)c1 (configuration not stated)	-51.8	x	n	x	n	x
CCOc1cccc(/C=N/NC(=S)Nc2ccccc2[N+](=O)[O-])c1O	-79	n	n	n	n	n
Nc1nc(NCCCN2CCOCC2)nc(NCc2ccccc2)c1[N+](=O)[O-]	n	x	n	n	n	x
O=C(NC(=S)NCCc1ccccc1)c1ccccc1F	n	x	n	x	74	x
COc1ccccc1N1CC(C)C(=O)NC1=S (configuration not stated)	-56.0	n	n	n	n	n
O=C(NCc1ccccn1)C(=O)NCC1OCCN1S(=O)(=O)c1ccc(F)cc1 (configuration not stated)	n	x	n	x	n	x
COc1ccc(Br)cc1C(=O)Nc1cccc2ncccc12	n	n	n	n	n	n
CCc1cccc(NC(=O)c2cnn(-c3ccccc3)c2C)c1	n	x	n	x	n	x
Cc1ccccc1NCc1nc2ccccc2n1C	n	x	n	x	78.5	x
Cc1sc2nc(CSCC(=O)Nc3ccccc3C#N)[nH]c(=O)c2c1C	n	n	n	n	70	n
CCOC(=O)c1c(N2CCCCC2)c2ccccc2[nH]c1=O	-58.6	n	n	n	n	n
NC(=O)NC(=O)COC(=O)CC12CC3CC(CC(C3)C1)C2	n	n	n	n	n	n
SMILES	HSF1 inhib	STAT3 act	PolyA inhibitor	PERK inh	AHR act	Hsp70 act
O=C(NCc1ccccc1)NCC12CC3CC(CC(C3)C1)C2	n	n	n	n	n	n
COc1ccc(CNC(=O)C2CCC(CNC(=O)[C@@H]3Cc4ccccc4CN3)CC2)cc1 (some centres not stated)	n	x	n	x	n	x
N=c1c2c(ncn1CCCO)Oc1c(ccc3ccccc13)C2c1ccccc1 (configuration not stated)	-65.7	x	n	n	n	x
COc1cc(OC)cc(C(=O)Nc2ccccc2N2CCOCC2)c1	n	n	n	n	61	n
CC1CC1c1ccc(/C=C(\C#N)C(=O)Nc2cc(Cl)ccc2Cl)o1 (configuration not stated)	n	n	n	n	60.1	n
CC(C)(C)C(=O)Nc1nc2c(s1)COc1ccccc1-2	n	n	n	n	n	n
Cc1[nH]c2ccccc2c1/C=N/NC(=O)c1cc(-c2ccncc2)nc2ccccc12	n	x	n	x	56.6	x
O=C1NC(c2ccc3c(c2)OCO3)Nc2ccccc21 (configuration not stated)	n	n	n	n	145	n
COC(=O)CN1C(=O)COc2ccc(S(=O)(=O)NCc3ccccc3)cc21	n	x	n	x	n	x
COC(=O)C(O)(NC(=O)OCc1ccccc1)C(F)(F)F (configuration not stated)	n	n	n	n	n	n

Compound activity as filed in PubChem BioAssay.
